Reference: PubChem BioAssay AID504490 (NMMLSC, 2011)
Screen size: about 340,000 compounds; about 1,100 (0.32%) were called active. Shown is part of a subset that was picked to be rich in actives. Unmarked numbers belong to inactive results.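 Rule for the calls: active = inhibition above a set limit, near 3 SD of compounds lacking own fluorescence (cut at about 54% in these data); inactive = the rest.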

Each compound was assayed on beta-arrestin 1 C-terminal peptide binding to AP2 beta2-adaptin appendage (human) (assay: inhibitors of beta-arrestin/AP2 binding, primary screen, biochemical, GPCR trafficking, flow cytometry (AID 504490;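 note: plate controls were DMSO wells for no effect and 5 µM unlabelled arrestin peptide for full effect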)). Conditions: FITC-arrestin peptide / GST-AP2 beads, at 10 µM, hits give high values, AP2 beta2 appendage carries R879A mutation.
Summary of the method: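 Material – AP2 appendage R879A on GSH beads · Buffer or medium – PBS with 0.05% Tween 20 and 0.1% BSA · Probe or stimulus – fluorescein-tagged arrestin peptide at 50 nM final · Incubation – compound with beads 12 min RT, then probe 1 h RT · Detection – high-throughput flow cytometry of beads, ex 488, em 535 nm · Evaluation – percent response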

SMILES | inhibition
O=C(CSc1nnc(COc2ccc(Cl)cc2)n1Cc1ccco1)N1CCNC1=O | -11.3%
CCC1(C(=O)c2ccccc2)C(c2cccc([N+](=O)[O-])c2)C1(C(=O)OC)C(=O)OC (stereo unspecified) | -3.23%
CN(C)c1ccc(Nc2c3c4c(cccc4n(C)c2=O)C(=O)c2ccccc2-3)cc1 | 63.5% (active)
O=C(NNC(=O)C1C2CCC(C2)C1C(=O)O)c1ccc(Cl)cc1 (stereo unspecified) | 10.1%
CN1CCN(S(=O)(=O)c2ccc(NC(=O)C3CCCO3)cc2)CC1 (stereo unspecified) | -5.38%
Cc1csc(NC(=O)C2=COCCO2)n1 | 17.8%
NC(=O)c1ccc(Nc2ccc3c(c2)CCC3)c([N+](=O)[O-])c1 | 38.4%
Brc1cc(/C=N/n2cnnc2)oc1Br | 1.91%
S=c1ccc2ccccc2[nH]1 | -7.56%
CCC(CC)c1nnc(NC(=O)c2nn(C)c(=O)c3ccccc23)s1 | -0.4%
COCCNC(=O)Nc1ccc2nc(-c3ccco3)c(-c3ccco3)nc2c1 | 68% (active)
COCCNC(=O)c1snc2ccc(Cl)cc12 | 2.57%
CSCC[C@H](NC(=O)N1CCn2c1nc1ccccc12)C(=O)NC1CCCCC1 | -6.82%
Cc1ccc(CNC(=O)C2CC(=O)N(C3CCCCCCC3)C2)cc1 (stereo unspecified) | 93.8% (active)
Cc1noc(C)c1CSc1nnc2ccc3ccccc3n12 | -1.44%
NS(=O)(=O)c1ccc(CCNC(=O)CNC(=O)Cc2ccccc2)cc1 | 3.4%
Cc1ccc(CN2C(=O)CCC2C(=O)NCCCN2CCCCC2C)cc1 (stereo unspecified) | 102% (active)
O=c1[nH]n2c(-c3ccccc3)nc(O)c2c2ccccc12 | -0.17%
Oc1ccc(C2Nc3cccc4cccc(c34)N2)cc1 | 56.2% (active)
C=C1c2cccc(OC)c2O[C@H](C(=O)OCC)[C@@H]1CCCCCC | -3.22%
CC(=O)c1cccc(OCC(=O)OCC(=O)Nc2cc(S(=O)(=O)N3CCCCC3)ccc2C)c1 | 38.5%
CN=C1S/C(=C\c2c(OC)cc(OC)cc2OC)C(=O)N1C | 7.51%
COC(=O)C1CC2=C(CC(C)(C)CC2=O)N(c2ccccc2)C1=O (stereo unspecified) | 54.1% (active)

SMILES | inhibition
COC(=O)c1ccc(CSc2nc3ccccc3c(=O)n2-c2cccc(OC)c2)o1 | 5.8%
CN1CCN(c2ccc(NC(=O)c3cc(Cl)c4c(c3)OCCO4)cc2)CC1 | 30.2%
Cc1ccc(N2C(=O)C(NC(=O)c3c(F)cccc3F)(C(F)(F)F)C3=C2CC(C)(C)CC3=O)cc1 (stereo unspecified) | 11.2%
C[C@@H]1CC[C@@]2(OC1)O[C@H]1C[C@H]3[C@@H]4CC=C5C[C@@H](O)[C@H](O)C[C@]5(C)C4CC[C@]3(C)[C@H]1[C@@H]2C (stereo partly specified) | 26.8%
Cc1cc(NC(=O)CCS(=O)(=O)c2ccc(F)cc2)no1 | -7.97%
CCOc1ccc(-n2c(SCC(N)=O)nnc2-c2ccco2)cc1 | -5.91%
CC(C)c1ccc(NC(=S)NC2CC3C=CC2C3)cc1 (stereo unspecified) | -12.9%
CC(Sc1ncnc2c1cnn2-c1ccccc1)C(=O)Nc1ccc(N2CCOCC2)cc1 (stereo unspecified) | 52.7%
Cc1ccc(C(=O)NC(C)c2ccccc2)cc1Br (stereo unspecified) | -2.36%
CCOc1ccc(/C=C2\SC(=S)N(NC(=O)c3ccncc3)C2=O)cc1OC | 18.7%
O=c1[nH]c2ccccc2n2c(-c3ccccc3)nnc12 | 55.3% (active)
CCC(=O)Nc1nc2ccccc2n1Cc1ccccc1C | 69.6% (active)
c1ccc(Cc2ccc(OCCn3ccnc3)cc2)cc1 | -5.61%
C/C(Cl)=C\Cn1c(Nc2cccc(C)c2)nc2c1c(=O)n(C)c(=O)n2C | -6.48%
CCOc1ccccc1OCC(=O)Nc1ccccc1C(=O)NC1CC1 | -8.99%
COc1ccc(C2(CNC(=O)C(c3ccccc3)c3ccccc3)CCOCC2)cc1OC | -2.16%
COc1ccc(Br)cc1CN(C)CC(=O)Nc1cc(Cl)cc(Cl)c1 | 4.23%
CCn1c(C)nc2cc(C(=O)NNS(=O)(=O)c3ccc(C)cc3C)ccc21 | -9.91%
COc1ccccc1NC(=O)c1c(Br)cnn1C | 6.15%
Clc1cc(-c2ccc(/C=N/n3cnnc3)o2)ccc1Br | 1.32%
COc1ccc(Cc2nnc(NC(=O)Cc3cccs3)s2)cc1 | 5.51%
COc1cc2c(cc1OC)CN(C(=O)c1cc(=O)c3ccccc3o1)CC2 | 82.5% (active)
O=C(NC1=CC(=O)c2ccccc2C1=O)c1ccccc1 | 19.2%

SMILES | inhibition
Cc1nc2c(ncn2-c2ccccc2)c(=O)n1NC(=O)CN1CCCC1 | -8.96%
Cc1ccc(NC(=O)CN2C(=O)NC(C)(c3ccc(Cl)cc3)C2=O)c(Br)c1 (stereo unspecified) | -0.27%
CN(C(=O)COC(=O)c1cc(=O)[nH]c2ccccc12)C1CCCCC1 | 54.7% (active)
CCOC(=O)N1CCN(C(=O)Cc2ccc(-n3c(=S)[nH]c4ccccc4c3=O)cc2)CC1 | -0.7%
Cc1ccc(C)c(N(CC(=O)NCc2ccco2)C(=O)CCC(=O)Nc2ccccn2)c1 | -8.6%
O=C(CN1C(=O)COc2ccc(Cl)cc21)Nc1ccc(N2CCOCC2)cc1 | 3.15%
C=CCn1c(C(C)NC(=O)CC)nc2ccccc21 (stereo unspecified) | -3.06%
Cc1ccc(Cl)cc1-c1ccc(/C=N/n2cnnc2)o1 | 63.3% (active)
Cc1cccc(NC(=O)C2CCCN(C(=O)Nc3ccc(F)cc3)C2)c1C (stereo unspecified) | 25%
COc1ccc(S(=O)(=O)Nc2cccc3c2O[C@H](CN(C)S(=O)(=O)c2ccc(OC)cc2)[C@@H](C)CN([C@H](C)CO)C3=O)cc1 | -15.4%
CC(CN1CCCCC1)OC(=O)c1ccccc1Cl (stereo unspecified) | 84.6% (active)
Cc1ccc(C)c(Cn2cnc3c(oc4ccccc43)c2=O)c1 | 29.7%
COCC(C)OC(=O)c1c(N)n(CCCN2CCOCC2)c2nc3ccccc3nc12 (stereo unspecified) | -8.22%
CCNc1c(NS(=O)(=O)c2ccc(C3CCCCC3)cc2)c(=O)oc2ccccc12 | 27.9%
O=C(C1CCC1)N1CCN(c2ccccc2)CC1 | 4.58%
COc1ccc(Cc2nnc(SCC(=O)c3cccc([N+](=O)[O-])c3)n2C)cc1 | 7.36%
Cc1ccc(S(=O)(=O)N2CCCCC2)cc1NC(=O)CCNC(=O)c1ccccc1 | 2.03%
COc1cccc(C(=O)n2ccc(-c3cccs3)n2)c1 | 4.99%
CC(NCCc1ccc(S(N)(=O)=O)cc1)C(=O)NCc1ccccc1 (stereo unspecified) | 57.4% (active)
CCCCN(CC)CCNC(=O)CCNC(=O)Cn1ccc2ccccc2c1=O | 1.19%
Cc1c(C2=CCN(S(=O)(=O)c3ccc(Cl)cc3)CC2)c2ccccc2n1C | 6.61%
COc1cccc(OCC(O)CNC(=O)c2oc3c(C)c(C)ccc3c2C)c1 (stereo unspecified) | 2.32%
O=C(Nc1ccccc1N1CCOCC1)c1ccncc1 | -0.66%

SMILES | inhibition
CN(C)c1ccc(C2N(C)C(=O)c3ccccc3N2C)cc1 (stereo unspecified) | -7.07%
Brc1ccccc1C1Nc2cccc3cccc(c23)N1 | 56% (active)
Cn1c(N)c(C(=O)COC(=O)c2cnc(Cl)c(Cl)c2)c(=O)n(C)c1=O | -4.58%
Cc1ccc(-c2cccc([C@H]3[C@@H]4C=CC[C@@H](C)[C@@H]4C(=O)N3Cc3ccccc3)c2)cc1 | -6.59%
Cn1c(=O)c([N+](=O)[O-])c(Oc2ccccc2)c2ccccc21 | 54.9% (active)
CC(NC(=O)COC(=O)c1cc(=O)[nH]c2ccccc12)c1ccccc1 (stereo unspecified) | 11.9%
CCCCNC(=O)C1CCC(=O)N1CCc1ccccc1 (stereo unspecified) | -2.64%
CC(C)(Oc1ccc(Cl)cc1)C(=O)OCC(=O)NCCc1ccc(S(N)(=O)=O)cc1 | 19%
Cc1cc(/C=C2\SC(=O)N(C)C2=O)c(C)n1-c1cccc(C(=O)O)c1 | 54.7% (active)
COc1cc2c(cc1NC(=O)CN1CCN(S(=O)(=O)c3ccc(F)cc3)CC1)oc1ccccc12 | 11.4%
Cc1cccc(N2CCN(c3ccc(NC(=O)/C=C\C(=O)O)cc3)CC2)c1 | 15.9%
COc1cccc(-n2c(SCC(=O)c3c[nH]c4ccccc34)nc3ccccc3c2=O)c1 | 105% (active)
Cn1c(=O)c2c(nc(N/N=C/c3cccs3)n2Cc2ccc(Br)cc2)n(C)c1=O | 70.5% (active)
CCCCN(C(=O)CSCc1ccc(C)cc1)c1c(N)n(Cc2ccccc2)c(=O)[nH]c1=O | -0.62%
CC(=O)Nc1ccc(S(=O)(=O)N2CCC(N(C)CCC(C)C)CC2)cc1 | -0.3%
CCc1noc(C)c1C(=O)N1CCCC(N2CCN(c3ccc(F)cc3)CC2)C1 (stereo unspecified) | 7.14%
CCc1nnc(NC(=O)CCC(=O)N2CCN(c3cc(C)ccc3C)CC2)s1 | 27.2%
O=C(COc1ccc(F)cc1Br)NCC1COc2ccccc2O1 (stereo unspecified) | 0.24%
CN(C(=O)c1cccc([N+](=O)[O-])c1)c1ccccc1C(=O)NCc1ccccc1 | -22.1%
CCN1C[C@@H]2[C@@H]3C(=O)N(Cc4ccccc4)C(=O)[C@@H]3[C@](Cc3ccccc3)(C(=O)OC)N2C1=NC1CCCCC1 | 4.73%
CCCCNC(=O)C1CCCN(S(=O)(=O)c2ccc(S(=O)(=O)NCC(C)C)cc2)C1 (stereo unspecified) | 4.41%
CC(CN1CCOCC1)OC(=O)c1ccc(Cl)cc1Cl (stereo unspecified) | 8.15%
